# Measured values: ChEMBL document CHEMBL4699489, “Optimized Opioid-Neurotensin Multitarget Peptides: From Design to Structure-Activity Relationship Studies” (J Med Chem, 2020)
# pEC50, pKi: −log10 of the molar value. Numbered stars: 1 amine (or outer) side, 2 acyl side, 3 side chain; on linkers, the order of the positions; unused ones are H or OH. Square brackets hold non-standard residues; d marks the D form. Peptide text beside a SMILES is read from it. X1 = O=C1[C@@H](N[*:1])Cc2ccccc2CN1CCC(=O)[*:2]; X2 = O=C([C@@H]1Cc2cc(O)ccc2CN1[*:1])[*:2]; Dmt = Cc1cc(O)cc(C)c1C[C@H](N)C(=O)O; mTyr = N[C@@H](Cc1cccc(O)c1)C(=O)O; Tle = CC(C)(C)[C@H](N)C(=O)O; β3hK = NCCCC[C@H](N)CC(=O)O
# Tests used:
# [1] = molecular target: T1, Neurotensin receptor type 1 (Homo sapiens, UniProt P30989); assay: Agonist activity at human NTS1 expressed in HEK293 cells co-expressing Galphaq/RlucII/GFP10-Ggamma1/Gbeta1 assessed as increase in Gq activation incubated for 10 mins in presence of coelenterazine 400A by BRET assay relative to NT (8-13); format: cell-based
# [2] = molecular target: Neurotensin receptor type 2 (Homo sapiens, UniProt O95665); assay: Displacement of [125I]-neurotensin from human recombinant NTS2 stably expressed in human 1321N1 cell membranes incubated for 60 mins by gamma counter method
# [3] = molecular target: T1, Neurotensin receptor type 1; assay: Displacement of [125I]-neurotensin from human recombinant NTS1 stably expressed in CHO-K1 cell membranes incubated for 60 mins by gamma counter method
# [4] = molecular target: T2, Kappa-type opioid receptor (Homo sapiens, UniProt P41145); assay: Agonist activity at human KOR stably expressed in CHO cell membranes assessed as stimulation of [35S]-GTPgammaS binding incubated for 1 hr by liquid scintillation counting assay; format: functional
# Outline: (§1)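 Membranes from CHO cells stably expressing hMOR, hDOR or hKOR, prepared in 20 mM HEPES, 10 mM MgCl2, 100 mM NaCl, pH 7.4. Membranes (5–10 μg) incubated with 0.05 nM [35S]GTPγS, 10 μM GDP and graded peptide concentrations, 60 min at 25 °C. Nonspecific binding with 10 μM GTPγS, basal without ligand. GF/B filtration, scintillation counting. EC50 and Emax by nonlinear regression; Emax relative to DAMGO, DPDPE or U69,593. Duplicate, three independent experiments.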
# [5] = molecular target: T2, Kappa-type opioid receptor; assay: Agonist activity at human KOR stably expressed in CHO cell membranes assessed as stimulation of [35S]-GTPgammaS binding incubated for 1 hr by liquid scintillation counting assay relative to U69593; format: functional; details: time 60.0 min; outline: as §1
# [6] = molecular target: T2, Kappa-type opioid receptor; assay: Displacement of [3H]-U69593 from recombinant human kappa opioid receptor expressed in CHO cell membrane incubated for 60 mins by liquid scintillation counting method; format: cell membranes
# Outline: (§2)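 Membranes from CHO-hMOR, -hDOR or -hKOR cells, homogenized and washed in 50 mM Tris-HCl pH 7.4. Membranes (15–20 μg) incubated with [3H]DAMGO (MOR), [3H]diprenorphine (DOR) or [3H]U69,593 (KOR) plus graded peptide, 60 min at 25 °C. Nonspecific binding with 1–10 μM of the unlabelled ligand. GF/C filtration, scintillation counting. Ki by Cheng–Prusoff. Duplicate, three independent experiments.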
# Mu-type opioid receptor [7] = molecular target: T3, Mu-type opioid receptor (Homo sapiens, UniProt P35372); assay: Potency index, ratio of PK20 Ki to test compound Ki for displacement of [3H]-DAMGO from recombinant human mu opioid receptor expressed in CHO cell membranes
# Mu-type opioid receptor [8] = molecular target: T3, Mu-type opioid receptor; assay: Displacement of [3H]-DAMGO from recombinant human mu opioid receptor expressed in CHO cell membrane incubated for 60 mins by liquid scintillation counting method; format: cell membranes; outline: as §2
# [9] = molecular target: T4, Delta-type opioid receptor (Homo sapiens, UniProt P41143); assay: Displacement of [3H]-Diprenorphine from recombinant human delta opioid receptor expressed in CHO cell membrane incubated for 60 mins by liquid scintillation counting method; format: cell membranes; outline: as §2
# Mu-type opioid receptor [10] = molecular target: T3, Mu-type opioid receptor; assay: Agonist activity at human MOR expressed in CHO cell membranes assessed as stimulation of [35S]-GTPgammaS binding incubated for 1 hr by liquid scintillation counting assay relative to DAMGO; format: functional; details: filed as agonist, time 60.0 min; outline: as §1
# [11] = molecular target: T1, Neurotensin receptor type 1; assay: Agonist activity at human NTS1 expressed in HEK293 cells co-expressing Galphaq/RlucII/GFP10-Ggamma1/Gbeta1 assessed as increase in Galphaq activation incubated for 10 mins in presence of coelenterazine 400A by BRET assay; format: cell-based
# Mu-type opioid receptor [12] = molecular target: T3, Mu-type opioid receptor; assay: Agonist activity at human MOR expressed in human U2OS cells assessed as increase in beta arrestin2 recruitment incubated for 90 mins by pathhunter beta-arrestin assay; format: cell-based
# Outline: (§3)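 U2OS cells stably coexpressing hMOR and enzyme acceptor-tagged β-arrestin-2, seeded at 5000 cells/well and kept 24 h at 37 °C. Graded peptide concentrations in PBS added for 90 min at 37 °C, then detection mix for 60 min at room temperature. Chemiluminescence read-out. EC50 and Emax (relative to DAMGO) by nonlinear regression. Duplicate, three independent experiments.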
# Mu-type opioid receptor [13] = molecular target: T3, Mu-type opioid receptor; assay: Agonist activity at human MOR stably expressed in CHO cell membranes assessed as stimulation of [35S]-GTPgammaS binding incubated for 1 hr by liquid scintillation counting assay; format: functional; outline: as §1
# Mu-type opioid receptor [14] = molecular target: T3, Mu-type opioid receptor; assay: Agonist activity at human MOR expressed in human U2OS cells assessed as increase in beta arrestin2 recruitment incubated for 90 mins by pathhunter beta-arrestin assay relative to DAMGO; format: cell-based; details: filed as partial agonist; outline: as §3
# [15] = molecular target: T4, Delta-type opioid receptor; assay: Agonist activity at human DOR stably expressed in CHO cell membranes assessed as stimulation of [35S]-GTPgammaS binding incubated for 1 hr by liquid scintillation counting assay relative to DPDPE; format: functional; details: filed as agonist, time 60.0 min; outline: as §1
# [16] = molecular target: T4, Delta-type opioid receptor; assay: Agonist activity at human DOR stably expressed in CHO cell membranes assessed as stimulation of [35S]-GTPgammaS binding incubated for 1 hr by liquid scintillation counting assay; format: functional; outline: as §1
# Neurotensin receptor type 2, sequence (O95665 whole entry): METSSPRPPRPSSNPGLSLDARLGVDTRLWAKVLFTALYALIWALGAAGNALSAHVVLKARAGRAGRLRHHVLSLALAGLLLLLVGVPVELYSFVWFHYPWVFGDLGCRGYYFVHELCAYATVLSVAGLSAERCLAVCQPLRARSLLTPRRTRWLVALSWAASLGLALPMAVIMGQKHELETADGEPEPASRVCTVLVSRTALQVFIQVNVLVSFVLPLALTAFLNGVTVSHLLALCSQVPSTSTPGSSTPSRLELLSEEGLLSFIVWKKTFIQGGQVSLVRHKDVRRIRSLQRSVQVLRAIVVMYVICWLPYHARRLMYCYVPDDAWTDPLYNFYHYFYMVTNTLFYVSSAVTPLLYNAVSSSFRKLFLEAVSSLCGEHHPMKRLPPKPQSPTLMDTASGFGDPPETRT
# T2 sequence (P41145 whole entry): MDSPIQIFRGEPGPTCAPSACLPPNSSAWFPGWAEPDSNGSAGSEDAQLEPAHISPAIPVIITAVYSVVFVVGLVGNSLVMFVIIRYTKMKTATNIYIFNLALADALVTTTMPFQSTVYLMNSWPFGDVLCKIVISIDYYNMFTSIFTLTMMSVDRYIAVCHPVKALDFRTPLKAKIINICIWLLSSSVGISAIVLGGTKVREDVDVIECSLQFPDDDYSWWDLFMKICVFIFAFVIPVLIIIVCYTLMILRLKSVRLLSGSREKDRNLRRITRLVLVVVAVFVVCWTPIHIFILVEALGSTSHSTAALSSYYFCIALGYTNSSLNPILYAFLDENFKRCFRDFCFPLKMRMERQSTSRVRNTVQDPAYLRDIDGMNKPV
# T1 sequence (P30989 whole entry): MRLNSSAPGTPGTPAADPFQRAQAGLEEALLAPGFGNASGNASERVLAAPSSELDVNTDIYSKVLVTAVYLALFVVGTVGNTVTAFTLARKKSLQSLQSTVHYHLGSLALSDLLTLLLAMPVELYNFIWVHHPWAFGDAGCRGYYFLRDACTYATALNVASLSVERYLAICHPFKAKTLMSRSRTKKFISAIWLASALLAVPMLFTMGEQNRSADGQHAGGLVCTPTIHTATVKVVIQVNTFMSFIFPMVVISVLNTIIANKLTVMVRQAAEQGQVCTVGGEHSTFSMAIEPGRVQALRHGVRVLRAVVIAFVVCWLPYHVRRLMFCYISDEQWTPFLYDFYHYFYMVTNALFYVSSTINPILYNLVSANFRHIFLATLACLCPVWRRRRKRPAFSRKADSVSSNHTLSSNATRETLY
# T4 sequence (P41143 whole entry): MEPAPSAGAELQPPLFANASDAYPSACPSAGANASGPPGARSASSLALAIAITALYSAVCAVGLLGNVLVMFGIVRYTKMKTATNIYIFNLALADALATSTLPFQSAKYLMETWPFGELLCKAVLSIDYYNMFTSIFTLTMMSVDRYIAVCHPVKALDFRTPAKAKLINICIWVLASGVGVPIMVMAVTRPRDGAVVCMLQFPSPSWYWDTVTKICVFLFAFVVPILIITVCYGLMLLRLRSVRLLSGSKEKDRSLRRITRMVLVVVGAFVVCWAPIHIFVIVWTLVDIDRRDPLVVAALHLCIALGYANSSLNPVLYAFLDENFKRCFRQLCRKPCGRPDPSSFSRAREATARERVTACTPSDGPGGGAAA
# T3 sequence (P35372 whole entry): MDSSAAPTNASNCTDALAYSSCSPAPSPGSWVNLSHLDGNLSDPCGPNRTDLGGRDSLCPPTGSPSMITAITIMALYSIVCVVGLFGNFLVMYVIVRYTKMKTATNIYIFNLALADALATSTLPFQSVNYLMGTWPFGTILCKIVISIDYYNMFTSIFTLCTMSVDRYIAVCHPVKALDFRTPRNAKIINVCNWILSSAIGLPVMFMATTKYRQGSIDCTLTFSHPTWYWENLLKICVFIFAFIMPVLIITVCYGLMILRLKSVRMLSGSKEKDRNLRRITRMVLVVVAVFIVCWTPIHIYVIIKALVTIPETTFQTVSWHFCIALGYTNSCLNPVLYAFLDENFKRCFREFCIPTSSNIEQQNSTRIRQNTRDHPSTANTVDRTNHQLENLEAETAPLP
Compound,Emax [1],pKi [2],pKi [3],pEC50 [4],Emax [5],pKi [6],Ratio Ki (Mu-type opioid receptor [7]),pKi (Mu-type opioid receptor [8]),pKi [9],Emax (Mu-type opioid receptor [10]),pEC50 [11],pEC50 (Mu-type opioid receptor [12]),pEC50 (Mu-type opioid receptor [13]),Emax (Mu-type opioid receptor [14]),Emax [15],pEC50 [16]
CC(C)C[C@H](NC(=O)[C@@H](NC(=O)[C@H](Cc1ccc(O)cc1)NC(=O)[C@@H]1CCCN1C(=O)[C@H](CCCNC(=N)N)NC(=O)[C@@H](N)CCCNC(=N)N)C(C)(C)C)C(=O)O,97%,–,–,–,–,–,–,–,–,–,–,–,–,–,–,–
Cc1cc(O)cc(C)c1C[C@H](NC(=O)[C@@H]1CCCN1C(=O)[C@H](CCCNC(=N)N)NC(=O)C[C@@H](N)CCCNC(=N)N)C(=O)N[C@H](C(=O)N[C@@H](CC(C)C)C(=O)O)C(C)(C)C,–,9.96,8.64,–,–,–,–,–,–,–,–,–,–,–,–,–
Cc1cc(O)cc(C)c1C[C@H](NC(=O)[C@@H]1CCCN1C(=O)[C@H](CCCNC(=N)N)NC(=O)[C@@H](N)CCCNC(=N)N)C(=O)N[C@H](C(=O)N[C@@H](CC(C)C)C(=O)O)C(C)(C)C,–,8.52,7.87,–,–,–,–,–,–,–,–,–,–,–,–,–
CC(C)C[C@H](NC(=O)[C@@H](NC(=O)[C@H](Cc1cccc(O)c1)NC(=O)[C@@H]1CCCN1C(=O)[C@H](CCCNC(=N)N)NC(=O)[C@@H](N)CCCNC(=N)N)C(C)(C)C)C(=O)O,–,7.62,7.03,–,–,–,–,–,–,–,–,–,–,–,–,–
CC(C)C[C@H](NC(=O)[C@@H](NC(=O)[C@@H]1Cc2cc(O)ccc2CN1C(=O)[C@@H]1CCCN1C(=O)[C@H](CCCNC(=N)N)NC(=O)[C@@H](N)CCCNC(=N)N)C(C)(C)C)C(=O)O (H-RRP[X2][Tle]L-OH),–,6.88,5.18,–,–,–,–,–,–,–,–,–,–,–,–,–
Cc1cc(O)cc(C)c1C[C@H](N)C(=O)N[C@H](CCCNC(=N)N)C(=O)N[C@H]1Cc2ccccc2CN(CCC(=O)N[C@@H](CCCCN)C(=O)N[C@@H](CCCCN)C(=O)N2CCC[C@H]2C(=O)N[C@@H](Cc2ccc(O)cc2)C(=O)N[C@H](C(=O)N[C@@H](CC(C)C)C(=O)O)C(C)(C)C)C1=O (H-[Dmt][dR][X1]KKPY[Tle]L-OH),99%,9.54,8.64,5.78,31%,6.70,2,8.31,6.67,99%,9.59,5.61,7.19,67%,87%,5.88
Cc1cc(O)cc(C)c1C[C@H](NC(=O)[C@@H]1CCCN1C(=O)[C@H](CCCCN)NC(=O)[C@H](CCCCN)NC(=O)CCN1Cc2ccccc2C[C@H](NC(=O)[C@@H](CCCNC(=N)N)NC(=O)[C@@H](N)Cc2c(C)cc(O)cc2C)C1=O)C(=O)N[C@H](C(=O)N[C@@H](CC(C)C)C(=O)O)C(C)(C)C (H-[Dmt][dR][X1]KKP[Dmt][Tle]L-OH),109%,9.80,7.89,5.80,22%,6.86,2,8.15,6.56,95%,8.41,5.71,7.31,62%,60%,6.05
Cc1cc(O)cc(C)c1C[C@H](N)C(=O)N[C@H](CCCNC(=N)N)C(=O)N[C@H]1Cc2ccccc2CN(CCC(=O)N[C@@H](CCCCN)C(=O)N[C@@H](CCCCN)C(=O)N2CCC[C@H]2C(=O)N2Cc3ccc(O)cc3C[C@H]2C(=O)N[C@H](C(=O)N[C@@H](CC(C)C)C(=O)O)C(C)(C)C)C1=O (H-[Dmt][dR][X1]KKP[X2][Tle]L-OH),–,7.12,5.17,5.81,20%,6.82,2,8.20,6.68,94%,–,5.66,7.34,66%,91%,6.07
Cc1cc(O)cc(C)c1C[C@H](N)C(=O)N[C@H](CCCNC(=N)N)C(=O)N[C@H]1Cc2ccccc2CN(CCC(=O)N[C@@H](CCCCN)C(=O)N[C@@H](CCCCN)C(=O)N2CCC[C@H]2C(=O)N[C@@H](Cc2cccc(O)c2)C(=O)N[C@H](C(=O)N[C@@H](CC(C)C)C(=O)O)C(C)(C)C)C1=O (H-[Dmt][dR][X1]KKP[mTyr][Tle]L-OH),90%,9.30,7.23,6.40,30%,7.15,2,8.40,6.70,87%,7.82,5.90,7.56,66%,90%,6.34
Cc1cc(O)cc(C)c1C[C@H](N)C(=O)N[C@H](CCCNC(=N)N)C(=O)N[C@H]1Cc2ccccc2CN(CCC(=O)N[C@@H](CCCNC(=N)N)C(=O)N[C@@H](CCCNC(=N)N)C(=O)N2CCC[C@H]2C(=O)N[C@@H](Cc2ccc(O)cc2)C(=O)N[C@H](C(=O)N[C@@H](CC(C)C)C(=O)O)C(C)(C)C)C1=O (H-[Dmt][dR][X1]RRPY[Tle]L-OH),111%,10.05,9.37,6.29,34%,7.10,2,8.88,7.25,94%,9.62,5.88,7.89,72%,106%,6.52
Cc1cc(O)cc(C)c1C[C@H](NC(=O)[C@@H]1CCCN1C(=O)[C@H](CCCNC(=N)N)NC(=O)[C@H](CCCNC(=N)N)NC(=O)CCN1Cc2ccccc2C[C@H](NC(=O)[C@@H](CCCNC(=N)N)NC(=O)[C@@H](N)Cc2c(C)cc(O)cc2C)C1=O)C(=O)N[C@H](C(=O)N[C@@H](CC(C)C)C(=O)O)C(C)(C)C (H-[Dmt][dR][X1]RRP[Dmt][Tle]L-OH),101%,10.52,9.11,6.38,37%,6.99,2,8.95,6.80,96%,8.89,5.94,8.04,79%,91%,6.50
Cc1cc(O)cc(C)c1C[C@H](N)C(=O)N[C@H](CCCNC(=N)N)C(=O)N[C@H]1Cc2ccccc2CN(CCC(=O)N[C@@H](CCCNC(=N)N)C(=O)N[C@@H](CCCNC(=N)N)C(=O)N2CCC[C@H]2C(=O)N[C@@H](Cc2cccc(O)c2)C(=O)N[C@H](C(=O)N[C@@H](CC(C)C)C(=O)O)C(C)(C)C)C1=O (H-[Dmt][dR][X1]RRP[mTyr][Tle]L-OH),95%,9.48,7.91,6.37,28%,7.70,2,8.76,7.22,95%,8.17,6.44,8.19,81%,110%,6.75
Cc1cc(O)cc(C)c1C[C@H](NC(=O)[C@@H]1CCCN1C(=O)[C@H](CCCCN)NC(=O)C[C@H](CCCCN)NC(=O)CCN1Cc2ccccc2C[C@H](NC(=O)[C@@H](CCCNC(=N)N)NC(=O)[C@@H](N)Cc2c(C)cc(O)cc2C)C1=O)C(=O)N[C@H](C(=O)N[C@@H](CC(C)C)C(=O)O)C(C)(C)C (H-[Dmt][dR][X1][β3hK]KP[Dmt][Tle]L-OH),112%,9.49,7.82,6.62,36%,6.68,2,8.15,7.31,97%,8.74,5.52,7.18,69%,97%,6.61
